Measurements pooled from the literature.
Each line is one published result; the experiments were not run side by side.
ADRA1A: Alpha-1A adrenergic receptor (ADRA1A, Homo sapiens, UniProt P35348)
MAL12: Alpha-glucosidase MAL12 (MAL12, Saccharomyces cerevisiae S288c, UniProt P53341)

| SMILES | target | assay | setting | inhibition |
| --- | --- | --- | --- | --- |
| COc1cc2c3c(c1OC)-c1c(OC)ccc(Cl)c1CC3N(C)CC2 (racemic) | ADRA1A | ligand displacement, radioligand | 10 µM | 99% |
| C[C@H]1O[C@H](O[C@H]2[C@H](O)[C@@H](O)[C@@H](O[C@H]3[C@H](O)[C@@H](O)C(O)O[C@@H]3CO)O[C@@H]2CO)[C@H](O)[C@@H](O)[C@@H]1N[C@H]1C=C(CO)[C@@H](O)[C@H](O)[C@H]1O (stereo partly shown) | MAL12 | enzyme activity, inhibitor, absorbance | 50 µM | 37.9% |
| COc1cc(O)c2c(c1)oc(=O)c1c3cc(O)c(O)cc3oc21 | MAL12 | enzyme activity, inhibitor, absorbance | 128 µM | ~90% |
| CCCCCCCCCCCC(=O)OCC(C)(C)CC1=C(O)C(=O)c2ccccc2C1=O | MAL12 | enzyme activity, inhibitor | 50 µM | > 70% |
| COc1cc2c3c(c1OC)-c1c(OC)ccc(N4CCOCC4)c1CC3N(C)CC2 (stereo not shown) | ADRA1A | ligand displacement, radioligand | 10 µM | 65% |
| O=c1cc(-c2ccc(O)cc2)oc2cc(O)cc(O)c12 | MAL12 | enzyme activity, inhibitor, absorbance | 50 µM | 78.6% |
| CCCCCCCCCCCCCCCCCC(=O)OCC(C)(C)CC1=C(O)C(=O)c2ccccc2C1=O | MAL12 | enzyme activity, inhibitor | 50 µM | > 70% |
| NC/C(=C\F)COc1cccc(Cn2c(=S)[nH]c(=O)c3[nH]cnc32)c1 | Histamine H2 receptor (HRH2, Homo sapiens, UniProt P25021) | ligand displacement, radioligand | 10 µM | < 50% |
| COc1cc2c3c(c1OC)-c1c(OC)ccc(Br)c1CC3N(C)CC2 (stereo not shown) | ADRA1A | ligand displacement, radioligand | 10 µM | 95% |
| O=c1c(O)c(-c2ccc(O)c(O)c2)oc2cc(O)cc(O)c12 | MAL12 | enzyme activity, inhibitor, absorbance | 50 µM | 98.7% |
| C#Cc1cc(-c2cc(Nc3nc(N[C@@H](C)c4ccc(F)cn4)ncc3Cl)n[nH]2)ccc1C=O | Tyrosine-protein kinase Lyn (LYN, Homo sapiens, UniProt P07948) | enzyme activity, inhibitor | 0.2 µM | 89.2% |
| CC[N+]1(C)CCc2cc(OC)c(OC)c3c2C1Cc1cccc(OC)c1-3 (stereo not shown) | ADRA1A | ligand displacement, radioligand | 10 µM | 13% |
| O=c1c(O)c(-c2ccc(O)c(O)c2)oc2c(Br)c(O)c(Br)c(O)c12 | MAL12 | enzyme activity, inhibitor, absorbance | 50 µM | 95.8% |
